Key:
Type in all cases: functional
Streptococcus pyogenes [1] = assay: Antibacterial activity against erythromycin-susceptible Streptococcus pyogenes clinical isolate 1 assessed as bacterial growth inhibition incubated for 24 hrs by CLSI protocol based broth microdilution method
[2] = tested on: Staphylococcus epidermidis; assay: Antibacterial activity against penicillin-resistant Staphylococcus epidermidis assessed as inhibition of bacterial growth measured by broth microdilution method; details: time 24 hrs
Staphylococcus aureus [3] = assay: Antibacterial activity against erythromycin-susceptible Staphylococcus aureus ATCC 25923 assessed as bacterial growth inhibition incubated for 24 hrs by CLSI protocol based broth microdilution method
Staphylococcus aureus [4] = assay: Antibacterial activity against Staphylococcus aureus assessed as inhibition of bacterial growth measured by broth microdilution method; details: time 24 hrs
Summary of the method: (§1)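 Broth microdilution in Mueller Hinton broth. A 0.5 McFarland suspension was diluted tenfold, giving an inoculum of 1.5 × 10⁷ cfu/mL. This was added to 2-fold serial compound dilutions from […]. Plates were incubated aerobically at 37 °C for 24 h. MIC was the lowest concentration with no visible turbidity.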

Streptococcus pyogenes [5] = assay: Antibacterial activity against erythromycin-resistant Streptococcus pyogenes 2 assessed as bacterial growth inhibition incubated for 24 hrs by CLSI protocol based broth microdilution method
Staphylococcus aureus [6] = assay: Antibacterial activity against penicillin-resistant Staphylococcus aureus assessed as inhibition of bacterial growth measured by broth microdilution method; details: time 24 hrs
Summary of the method: (§2)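 Broth microdilution MIC. A 0.5 McFarland suspension was diluted 10-fold and added at 1.5 × 10⁷ cfu/mL to 2-fold dilutions (0.125–64) in Mueller Hinton broth. Incubated aerobically 24 h at 37 °C. MIC was the lowest concentration with no visible turbidity.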

Bacillus pumilus = assay: Antibacterial activity against penicillin-susceptible Bacillus pumilus CMCC 63202 assessed as bacterial growth inhibition by broth dilution method; details: time 24 hrs; summary of the method: as §1
Escherichia coli = assay: Antibacterial activity against penicillin-susceptible Escherichia coli ATCC 25922 assessed as inhibition of bacterial growth measured by broth microdilution method; details: time 24 hrs; summary of the method: as §1
Pseudomonas aeruginosa = assay: Antibacterial activity against penicillin-susceptible Pseudomonas aeruginosa ATCC27853 assessed as bacterial growth inhibition incubated for 24 hrs by CLSI protocol based broth microdilution method
Staphylococcus aureus [7] = assay: Antibacterial activity against methicillin-resistant Staphylococcus aureus ATCC 43300 assessed as inhibition of bacterial growth by broth microdilution method; details: time 24 hrs; summary of the method: as §2
Bacillus subtilis = assay: Antibacterial activity against penicillin-susceptible Bacillus subtilis ATCC 9372 assessed as bacterial growth inhibition incubated for 24 hrs by CLSI protocol based broth microdilution method

Row | Structure (SMILES) | MIC (Streptococcus pyogenes [1]) | MIC [2] | MIC (Staphylococcus aureus [3]) | MIC (Staphylococcus aureus [4]) | MIC (Streptococcus pyogenes [5]) | MIC (Staphylococcus aureus [6]) | MIC (Bacillus pumilus) | MIC (Escherichia coli) | MIC (Pseudomonas aeruginosa) | MIC (Staphylococcus aureus [7]) | MIC (Bacillus subtilis)
1 | C[n+]1c2ccccc2c(/C=C/c2ccc(Cl)cc2)c2ccccc21.[I-] | 1 µg/mL | 2 µg/mL | 1 µg/mL | 2 µg/mL | 1 µg/mL | 4 µg/mL | 1 µg/mL | > 64 µg/mL | > 64 µg/mL | 2 µg/mL | 2 µg/mL
2 | C[n+]1c2ccccc2c(/C=C/c2ccc(F)cc2)c2ccccc21.[I-] | 0.5 µg/mL | 8 µg/mL | 1 µg/mL | 2 µg/mL | 0.5 µg/mL | 16 µg/mL | 2 µg/mL | > 64 µg/mL | > 64 µg/mL | 8 µg/mL | 2 µg/mL
3 | Cc1ccc(-c2c3ccccc3[n+](C)c3ccccc23)cc1.[I-] | 4 µg/mL | 64 µg/mL | 1 µg/mL | 4 µg/mL | 16 µg/mL | > 64 µg/mL | 8 µg/mL | > 64 µg/mL | > 64 µg/mL | 64 µg/mL | 4 µg/mL
4 | C[n+]1c2ccccc2c(-n2cccc2)c2ccccc21.[Cl-] | 16 µg/mL | > 64 µg/mL | 32 µg/mL | 64 µg/mL | 64 µg/mL | 64 µg/mL | 64 µg/mL | > 64 µg/mL | > 64 µg/mL | > 64 µg/mL | 64 µg/mL
5 | Cc1cccc(-c2c3ccccc3[n+](C)c3ccccc23)c1.[I-] | 4 µg/mL | > 64 µg/mL | 1 µg/mL | 4 µg/mL | 16 µg/mL | > 64 µg/mL | 16 µg/mL | > 64 µg/mL | > 64 µg/mL | 64 µg/mL | 8 µg/mL
6 | C[n+]1c2ccccc2c(Nc2ccncn2)c2ccccc21.[Cl-] | > 64 µg/mL | > 64 µg/mL | 16 µg/mL | 32 µg/mL | > 64 µg/mL | > 64 µg/mL | 64 µg/mL | > 64 µg/mL | > 64 µg/mL | 32 µg/mL | 16 µg/mL
7 | C[n+]1c2ccccc2c(-c2cccc(F)c2)c2ccccc21.[I-] | 4 µg/mL | > 64 µg/mL | 8 µg/mL | 16 µg/mL | 16 µg/mL | > 64 µg/mL | 32 µg/mL | > 64 µg/mL | > 64 µg/mL | > 64 µg/mL | 16 µg/mL
8 | C[n+]1c2ccccc2c(/C=C/c2ccc(-c3ccccc3)cc2)c2ccccc21.[I-] | 0.5 µg/mL | 2 µg/mL | 0.5 µg/mL | 1 µg/mL | 0.5 µg/mL | 4 µg/mL | 2 µg/mL | 32 µg/mL | > 64 µg/mL | 2 µg/mL | 1 µg/mL
9 | CCCOc1ccc(C#Cc2c3ccccc3[n+](C)c3ccccc23)cc1.[I-] | 16 µg/mL | 8 µg/mL | 4 µg/mL | 4 µg/mL | 16 µg/mL | 16 µg/mL | 4 µg/mL | > 64 µg/mL | > 64 µg/mL | 4 µg/mL | 4 µg/mL
10 | COc1ccccc1C#Cc1c2ccccc2[n+](C)c2ccccc12.[I-] | 16 µg/mL | 16 µg/mL | 8 µg/mL | 4 µg/mL | 16 µg/mL | 16 µg/mL | 2 µg/mL | > 64 µg/mL | > 64 µg/mL | 8 µg/mL | 8 µg/mL
11 | C[n+]1c2ccccc2c(-c2ccc(OC(F)(F)F)cc2)c2ccccc21.[I-] | 1 µg/mL | 32 µg/mL | 0.5 µg/mL | 2 µg/mL | 4 µg/mL | 64 µg/mL | 8 µg/mL | > 64 µg/mL | > 64 µg/mL | 2 µg/mL | 4 µg/mL
12 | C[n+]1c2ccccc2c(-c2cccc([N+](=O)[O-])c2)c2ccccc21.[I-] | 16 µg/mL | > 64 µg/mL | 16 µg/mL | 32 µg/mL | 64 µg/mL | > 64 µg/mL | > 64 µg/mL | > 64 µg/mL | > 64 µg/mL | 64 µg/mL | 64 µg/mL
13 | COc1ccc(/C=C/c2c3ccccc3[n+](C)c3ccccc23)cc1OC.[I-] | 2 µg/mL | 32 µg/mL | 4 µg/mL | 8 µg/mL | 4 µg/mL | 64 µg/mL | 1 µg/mL | > 64 µg/mL | > 64 µg/mL | 16 µg/mL | 8 µg/mL
14 | CCCCCCCNc1c2ccccc2[n+](C)c2ccccc12.[Cl-] | 16 µg/mL | 32 µg/mL | 16 µg/mL | 16 µg/mL | 32 µg/mL | 16 µg/mL | 32 µg/mL | > 64 µg/mL | > 64 µg/mL | 32 µg/mL | 32 µg/mL
15 | Cc1ccc(/C=C/c2c3ccccc3[n+](C)c3ccccc23)cc1.[I-] | 0.25 µg/mL | 2 µg/mL | 0.5 µg/mL | 1 µg/mL | 0.5 µg/mL | 8 µg/mL | 0.5 µg/mL | 64 µg/mL | > 64 µg/mL | 4 µg/mL | 1 µg/mL
16 | CCOc1ccc(/C=C/c2c3ccccc3[n+](C)c3ccccc23)cc1.[I-] | < 0.125 µg/mL | 4 µg/mL | 0.5 µg/mL | 1 µg/mL | 0.5 µg/mL | 8 µg/mL | 16 µg/mL | > 64 µg/mL | > 64 µg/mL | 2 µg/mL | 2 µg/mL
17 | Cc1ccccc1-c1c2ccccc2[n+](C)c2ccccc12.[I-] | 64 µg/mL | > 64 µg/mL | 8 µg/mL | 64 µg/mL | > 64 µg/mL | > 64 µg/mL | > 64 µg/mL | > 64 µg/mL | > 64 µg/mL | > 64 µg/mL | 32 µg/mL
18 | COc1ccc(C#Cc2c3ccccc3[n+](C)c3ccccc23)cc1.[I-] | 16 µg/mL | 16 µg/mL | 4 µg/mL | 4 µg/mL | 16 µg/mL | 16 µg/mL | 4 µg/mL | > 64 µg/mL | > 64 µg/mL | 8 µg/mL | 4 µg/mL
19 | CCCCCNc1c2ccccc2[n+](C)c2ccccc12.[Cl-] | 16 µg/mL | 64 µg/mL | > 64 µg/mL | > 64 µg/mL | 32 µg/mL | 64 µg/mL | > 64 µg/mL | > 64 µg/mL | > 64 µg/mL | > 64 µg/mL | 64 µg/mL
20 | COc1ccc(-c2c3ccccc3[n+](C)c3ccccc23)cc1.[I-] | 8 µg/mL | > 64 µg/mL | 4 µg/mL | 8 µg/mL | 16 µg/mL | > 64 µg/mL | 16 µg/mL | > 64 µg/mL | > 64 µg/mL | > 64 µg/mL | 8 µg/mL
21 | C[n+]1c2ccccc2c(-c2ccc(C(F)(F)F)cc2)c2ccccc21.[I-] | 1 µg/mL | 32 µg/mL | 1 µg/mL | 2 µg/mL | 2 µg/mL | 64 µg/mL | 16 µg/mL | > 64 µg/mL | > 64 µg/mL | 4 µg/mL | 4 µg/mL
22 | C[n+]1c2ccccc2c(-c2ccccc2)c2ccccc21.[I-] | 8 µg/mL | > 64 µg/mL | 2 µg/mL | 8 µg/mL | 32 µg/mL | > 64 µg/mL | 32 µg/mL | > 64 µg/mL | > 64 µg/mL | > 64 µg/mL | 16 µg/mL

— ChEMBL document CHEMBL4837210 (Eur J Med Chem, 2021)
